Reference: ChEMBL document CHEMBL4706507, “Chromones bearing amino acid residues: Easily accessible and potent inhibitors of the breast cancer resistance protein ABCG2” (Eur J Med Chem, 2020)

Assays:
[1] = molecular target: T1, ABCB1 (Homo sapiens, UniProt P08183); experiment: Inhibition of ABCB1 (unknown origin) expressed in NIH/3T3 cells assessed as maximal inhibition at 1 uM by FACS based flow cytometry
[2] = molecular target: T1, ABCB1; experiment: Inhibition of ABCB1 (unknown origin) expressed in NIH/3T3 cells assessed as maximal inhibition at 10 uM by FACS based flow cytometry
[3] = molecular target: T2, Broad substrate specificity ATP-binding cassette transporter ABCG2 (Homo sapiens, UniProt Q9UNQ0); experiment: (§1) Inhibition of ABCG2 (unknown origin) in HEK293 cells assessed as maximal inhibition of mitoxantrone efflux at 1 uM by fluorescence based flow cytometry relative to control; format: cell-based; conditions: hek293, 1 µM
T2 sequence (Q9UNQ0 whole entry): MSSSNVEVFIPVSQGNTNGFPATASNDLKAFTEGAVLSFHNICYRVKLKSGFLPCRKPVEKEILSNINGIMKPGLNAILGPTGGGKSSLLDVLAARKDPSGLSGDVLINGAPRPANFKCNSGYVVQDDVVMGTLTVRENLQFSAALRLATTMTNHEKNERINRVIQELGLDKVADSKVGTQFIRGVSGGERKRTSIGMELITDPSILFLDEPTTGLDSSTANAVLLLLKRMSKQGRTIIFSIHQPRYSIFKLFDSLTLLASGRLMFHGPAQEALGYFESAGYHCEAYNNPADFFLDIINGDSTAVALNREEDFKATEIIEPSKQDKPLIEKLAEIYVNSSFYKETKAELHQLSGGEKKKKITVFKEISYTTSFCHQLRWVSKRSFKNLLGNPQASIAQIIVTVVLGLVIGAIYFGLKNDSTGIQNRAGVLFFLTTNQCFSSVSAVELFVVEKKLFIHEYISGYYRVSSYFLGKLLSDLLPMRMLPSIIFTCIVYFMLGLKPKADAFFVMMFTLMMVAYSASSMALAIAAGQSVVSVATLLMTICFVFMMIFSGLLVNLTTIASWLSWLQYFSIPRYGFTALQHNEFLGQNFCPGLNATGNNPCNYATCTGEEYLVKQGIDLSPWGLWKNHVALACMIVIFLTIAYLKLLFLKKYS
Outline: (§2)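 Efflux assay in HEK293-ABCG2 cells, with parental HEK293 cells as negative control. Cells seeded at 5×10^4/well overnight, then given compound plus 4 µM mitoxantrone (0.5% DMSO) for 30 min at 37 °C. Cells washed, trypsinized and resuspended in cold DPBS with 2% BSA.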

[4] = Cytotoxicity against human HEK293 cells assessed as cell viability at 10 uM measured after 72 hrs by MTT assay; format: cell-based; conditions: read-out: Activity
[5] = molecular target: T2, Broad substrate specificity ATP-binding cassette transporter ABCG2; experiment: Inhibition of ABCG2 (unknown origin) expressed in HEK293 cells assessed as maximal inhibition at 1 uM by FACS based flow cytometry; conditions: hek293, 1 µM
[6] = molecular target: T2, Broad substrate specificity ATP-binding cassette transporter ABCG2; experiment: Inhibition of ABCG2 (unknown origin) in HEK293 cells assessed as maximal inhibition of mitoxantrone efflux by fluorescence based flow cytometry; format: cell-based
Outline: as §2

[7] = molecular target: T3, ABCC1 (MRP1) (Homo sapiens, UniProt P33527); experiment: Inhibition of ABCC1 (unknown origin) expressed in Flp-In-293 cells assessed as maximal inhibition at 1 uM by FACS based flow cytometry
T3 sequence (P33527 whole entry): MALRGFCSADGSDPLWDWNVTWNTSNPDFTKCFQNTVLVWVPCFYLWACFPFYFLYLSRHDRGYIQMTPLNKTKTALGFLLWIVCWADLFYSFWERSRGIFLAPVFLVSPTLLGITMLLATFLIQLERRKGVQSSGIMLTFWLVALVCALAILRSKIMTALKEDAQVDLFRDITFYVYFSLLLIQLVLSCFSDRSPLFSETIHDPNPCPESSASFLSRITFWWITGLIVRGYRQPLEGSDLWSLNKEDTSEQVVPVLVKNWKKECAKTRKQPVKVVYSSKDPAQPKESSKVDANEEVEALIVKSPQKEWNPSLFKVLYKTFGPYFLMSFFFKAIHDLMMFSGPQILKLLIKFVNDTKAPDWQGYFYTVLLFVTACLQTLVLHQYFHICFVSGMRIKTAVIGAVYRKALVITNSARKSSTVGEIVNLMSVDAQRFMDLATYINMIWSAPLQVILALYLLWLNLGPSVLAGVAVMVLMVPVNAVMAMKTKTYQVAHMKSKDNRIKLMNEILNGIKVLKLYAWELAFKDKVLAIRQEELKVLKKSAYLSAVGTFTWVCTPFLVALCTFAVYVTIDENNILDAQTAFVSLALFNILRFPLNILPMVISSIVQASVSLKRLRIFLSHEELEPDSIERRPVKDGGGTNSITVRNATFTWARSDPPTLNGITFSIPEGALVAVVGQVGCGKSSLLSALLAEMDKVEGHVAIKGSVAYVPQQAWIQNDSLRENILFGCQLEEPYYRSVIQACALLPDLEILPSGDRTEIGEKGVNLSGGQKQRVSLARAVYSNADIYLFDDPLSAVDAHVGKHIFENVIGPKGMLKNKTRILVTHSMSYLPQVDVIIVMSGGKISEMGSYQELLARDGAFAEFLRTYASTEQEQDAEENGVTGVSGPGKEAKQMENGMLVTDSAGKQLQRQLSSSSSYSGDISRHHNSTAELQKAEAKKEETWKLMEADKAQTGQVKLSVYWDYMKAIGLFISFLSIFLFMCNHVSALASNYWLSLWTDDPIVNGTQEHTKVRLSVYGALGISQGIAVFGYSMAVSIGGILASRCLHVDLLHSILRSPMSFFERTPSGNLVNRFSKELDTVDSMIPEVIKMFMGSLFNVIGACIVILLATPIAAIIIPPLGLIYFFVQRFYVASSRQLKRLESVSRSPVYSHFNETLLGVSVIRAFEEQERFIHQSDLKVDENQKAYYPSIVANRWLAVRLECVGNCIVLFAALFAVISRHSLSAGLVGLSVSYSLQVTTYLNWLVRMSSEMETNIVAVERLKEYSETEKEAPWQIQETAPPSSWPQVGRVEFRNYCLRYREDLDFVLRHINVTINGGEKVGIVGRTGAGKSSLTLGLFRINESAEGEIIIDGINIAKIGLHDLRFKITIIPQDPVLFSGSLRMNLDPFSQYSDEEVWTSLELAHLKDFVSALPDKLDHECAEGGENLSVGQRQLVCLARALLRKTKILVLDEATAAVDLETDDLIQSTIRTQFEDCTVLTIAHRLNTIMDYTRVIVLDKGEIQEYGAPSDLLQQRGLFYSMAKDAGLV

[8] = molecular target: T3, ABCC1 (MRP1); experiment: Inhibition of ABCC1 (unknown origin) expressed in Flp-In-293 cells assessed as maximal inhibition at 10 uM by FACS based flow cytometry
[9] = Cytotoxicity against human HEK293 cells assessed as cell viability at 20 uM measured after 72 hrs by MTT assay; format: cell-based; conditions: read-out: Activity
[10] = molecular target: T4, ABCG2 (Homo sapiens, UniProt Q9UNQ0); experiment: as §1; format: cell-based; conditions: HEK293 cells with ABCG2, probe mitoxantrone, read-out: Imax
T4 sequence (Q9UNQ0 whole entry): T2 sequence (Q9UNQ0 whole entry)
Outline: as §2

T1 sequence (P08183 whole entry): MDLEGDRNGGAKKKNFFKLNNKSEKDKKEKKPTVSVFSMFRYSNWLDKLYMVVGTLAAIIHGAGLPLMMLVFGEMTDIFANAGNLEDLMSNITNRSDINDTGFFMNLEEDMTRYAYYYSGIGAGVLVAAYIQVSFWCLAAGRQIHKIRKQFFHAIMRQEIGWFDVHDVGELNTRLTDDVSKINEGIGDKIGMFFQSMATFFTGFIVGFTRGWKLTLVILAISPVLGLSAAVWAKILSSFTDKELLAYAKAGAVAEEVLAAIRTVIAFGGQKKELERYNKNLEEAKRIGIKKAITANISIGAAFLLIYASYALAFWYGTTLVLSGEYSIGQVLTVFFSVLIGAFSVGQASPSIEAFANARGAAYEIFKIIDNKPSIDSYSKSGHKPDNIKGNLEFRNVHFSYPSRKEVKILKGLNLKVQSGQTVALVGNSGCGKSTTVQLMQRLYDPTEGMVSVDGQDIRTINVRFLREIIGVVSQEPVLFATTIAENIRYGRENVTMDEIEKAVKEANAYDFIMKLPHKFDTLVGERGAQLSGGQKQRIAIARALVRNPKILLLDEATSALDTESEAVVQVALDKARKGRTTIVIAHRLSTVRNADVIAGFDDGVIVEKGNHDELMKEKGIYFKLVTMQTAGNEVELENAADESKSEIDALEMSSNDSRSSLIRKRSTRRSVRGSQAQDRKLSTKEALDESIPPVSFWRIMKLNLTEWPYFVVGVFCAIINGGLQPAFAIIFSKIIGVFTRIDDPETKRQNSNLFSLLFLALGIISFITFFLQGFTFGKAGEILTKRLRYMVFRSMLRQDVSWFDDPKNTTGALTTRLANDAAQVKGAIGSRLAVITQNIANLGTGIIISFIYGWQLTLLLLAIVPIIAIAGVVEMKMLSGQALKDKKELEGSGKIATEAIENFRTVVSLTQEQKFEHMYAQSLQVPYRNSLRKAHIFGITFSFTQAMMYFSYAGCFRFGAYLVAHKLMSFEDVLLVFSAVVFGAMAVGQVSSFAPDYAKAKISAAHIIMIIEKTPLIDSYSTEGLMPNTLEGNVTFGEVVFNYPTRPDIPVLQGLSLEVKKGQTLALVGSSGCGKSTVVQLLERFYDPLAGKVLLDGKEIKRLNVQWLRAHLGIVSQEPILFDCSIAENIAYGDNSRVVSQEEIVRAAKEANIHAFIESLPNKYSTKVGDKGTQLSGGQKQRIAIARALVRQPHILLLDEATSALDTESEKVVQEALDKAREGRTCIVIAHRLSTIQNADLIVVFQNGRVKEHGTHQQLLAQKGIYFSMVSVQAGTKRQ

Row | inhibition at 1 µM [1] [%] | inhibition at 10 µM [2] [%] | inhibition (INH) [5] [%] | inhibition at 1 µM [7] [%] | inhibition at 10 µM [8] [%] | SMILES | Imax [3] [%] | viability at 72 h, 10 µM [4] [%] | EC50 [6] [nM] | viability at 72 h, 20 µM [9] [%] | Emax at 1 µM [10] [%]
1 | 2 | 2 | 83 | 10 | 13 | CC[C@@H](C)[C@H](NC(=O)c1cc(=O)c2c(OCc3ccccc3Br)cccc2o1)C(=O)N[C@@H](CC(C)C)C(=O)OC | 83 | – | 70 | 104 | –
2 | 5 | 6 | – | 26 | – | COC(=O)[C@H](Cc1ccccc1)NC(=O)c1cc(=O)c2c(OCc3ccccc3Br)cccc2o1 | – | 82 | 100 | – | –
3 | 8 | 7 | 87 | 13 | – | COC(=O)[C@@H](NC(=O)c1cc(=O)c2c(OCc3ccccc3Br)cccc2o1)C(C)C | 87 | 76 | 50 | – | –
4 | 2 | 11 | 72 | 12 | – | CC[C@@H](C)[C@H](NC(=O)c1cc(=O)c2c(OCc3ccc(Br)cc3)cccc2o1)C(=O)N[C@H](C(=O)OC)C(C)C | 72 | – | 250 | 89 | –
5 | 0 | 0 | 85 | 11 | – | CC[C@@H](C)[C@H](NC(=O)c1cc(=O)c2c(OCc3ccccc3Br)cccc2o1)C(=O)N[C@H](C(=O)OC)C(C)C | 85 | – | 70 | 102 | –
6 | 7 | 5 | 115 | 20 | – | COC(=O)[C@H](CC(C)C)NC(=O)c1cc(=O)c2c(OCc3ccccc3Br)cccc2o1 | 115 | 87 | 140 | – | –
7 | – | – | 78 | 5 | – | CC[C@@H](C)[C@H](NC(=O)c1cc(=O)c2c(OCc3ccccc3Br)cccc2o1)C(=O)OC | 78 | – | 100 | – | –
8 | 4 | 6 | 52 | 11 | – | CC[C@@H](C)[C@H](NC(=O)c1cc(=O)c2c(OCc3ccc(Br)cc3)cccc2o1)C(=O)N[C@@H](CC(C)C)C(=O)OC | 52 | – | 110 | 101 | –

More lines, now with the values behind:

Row | SMILES | inhibition at 1 µM [1] [%] | inhibition at 10 µM [2] [%] | inhibition (INH) [5] [%] | inhibition at 1 µM [7] [%] | inhibition at 10 µM [8] [%] | Imax [3] [%] | viability at 72 h, 10 µM [4] [%] | EC50 [6] [nM] | viability at 72 h, 20 µM [9] [%] | Emax at 1 µM [10] [%]
9 | COC(=O)[C@H](Cc1c[nH]c2ccccc12)NC(=O)c1cc(=O)c2c(OCc3ccc(Br)cc3)cccc2o1 | 7 | 6 | 96 | 10.3 | – | 96 | 77 | 480 | – | –
10 | CC[C@@H](C)[C@H](NC(=O)c1cc(=O)c2c(OCc3ccc(Br)cc3)cccc2o1)C(=O)OC | – | – | – | – | – | – | – | 590 | – | 115
11 | COC(=O)[C@H](Cc1c[nH]c2ccccc12)NC(=O)c1cc(=O)c2c(OCc3ccccc3Br)cccc2o1 | 7 | 5 | 94 | 23 | – | 94 | 88 | 600 | – | –
12 | COC(=O)[C@@H](Cc1c[nH]c2ccccc12)NC(=O)c1cc(=O)c2c(OCc3ccc(Br)cc3)cccc2o1 | 7 | 6 | 85 | 11.9 | – | 85 | 102 | 290 | – | –
13 | COC(=O)[C@H](Cc1ccccc1)NC(=O)c1cc(=O)c2c(OCc3ccc(Br)cc3)cccc2o1 | 6 | 7 | – | 23 | – | – | 84 | 270 | – | –
